Assay outcomes as filed in PubChem.
Hits are enriched below; roughly 2.4% of the tested compounds scored in any of these assays.
STEP block – inhibitors of human striatal-enriched phosphatase STEP; P54829; recombinant STEP, OMFP fluorogenic substrate, fluorescence; inhibition, % at 20 µM; actives 0.25% (n = 360,000); AID 588621;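 active = inhibition at 20 µM, scaled per plate between control wells, above about 37%, limit read from the data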;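 also: 0% = DMSO with enzyme and substrate and 100% = substrate only without enzyme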
Target sequence (P54829 whole entry, looked up): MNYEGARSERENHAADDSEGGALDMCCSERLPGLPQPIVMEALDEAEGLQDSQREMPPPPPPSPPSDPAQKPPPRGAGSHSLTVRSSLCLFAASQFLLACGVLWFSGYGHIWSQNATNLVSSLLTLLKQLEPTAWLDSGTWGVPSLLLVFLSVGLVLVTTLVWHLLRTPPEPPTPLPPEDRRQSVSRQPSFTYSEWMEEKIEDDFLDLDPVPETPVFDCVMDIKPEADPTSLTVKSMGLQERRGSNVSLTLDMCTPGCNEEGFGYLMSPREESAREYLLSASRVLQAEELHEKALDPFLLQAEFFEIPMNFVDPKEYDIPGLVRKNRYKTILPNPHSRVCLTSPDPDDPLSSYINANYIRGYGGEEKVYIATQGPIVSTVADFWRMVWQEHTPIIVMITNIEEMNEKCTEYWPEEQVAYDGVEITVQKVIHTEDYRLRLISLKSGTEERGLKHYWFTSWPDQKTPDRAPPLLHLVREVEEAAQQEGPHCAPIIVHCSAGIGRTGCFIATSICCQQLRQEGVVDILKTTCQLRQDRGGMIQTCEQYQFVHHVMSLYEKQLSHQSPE
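Material: STEP (striatal-enriched tyrosine phosphatase) enzyme, cell-free | Medium: 50 mM Bis-Tris pH 6.0 with 2.5 mM DTT and 0.005% Tween 20 | Read-out: Percent inhibition scaled to no-enzyme and uninhibited-enzyme controls, plate-pattern corrected | Signal: Fluorescence read at 480 nm ex / 540 nm em | Times: 20 min reaction, room temperature, in the dark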
SUMO1 PPI mod – alters human SUMO1 binding to SIM partners; P63165; SUMO1 binding to a labelled peptide, TR-FRET, 1 h; inhibition, % at 20 µM; actives 0.33% (n = 360,000); in the data active = inhibition above about 37%
NadD inh – blocks S. aureus nicotinate mononucleotide adenylyltransferase; purified NadD enzyme, colorimetric absorbance read-out; inhibition, % at 20 µM; actives 0.78% (n = 360,000); in the data active = inhibition above about 26%
LMPTP inh – LMPTP (human) inhibition. P24666. actives 0.22% (n = 360,000). recombinant LMPTP-A, OMFP fluorogenic substrate, fluorescence intensity. inhibition, % at 20 µM;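 active = compounds that cut the enzyme signal by at least half of the control window in the single-dose screen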;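 also: plate controls were DMSO wells with enzyme plus substrate for no effect and substrate without enzyme for full effect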
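material = LMPTP-A | quantity = 0.625 nM enzyme | reagent = OMFP substrate, 400 µM final | buffer or medium = Bis-Tris pH 6.0, DTT, detergent | detection = endpoint fluorescence intensity from OMFP dephosphorylation | dosing = single 20 µM dose | read-out basis = % inhibition relative to no-enzyme and uninhibited control wells | control set = no-enzyme and uninhibited controls | timing = 50 min at room temperature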
Scp1 inh – inhibitors of human Scp-1 phosphatase | AID 493091 | Recombinant Scp1, phosphopeptide, malachite green phosphate absorbance | Q9GZU7 | inhibition, % at 20 µM | actives 0.88% (n = 340,000);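 active = inhibition above about 50% at 20 µM, limit read from the data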;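 also: plate controls were DMSO wells with enzyme for no effect and wells lacking enzyme for full effect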
Target sequence (Q9GZU7 76-261 limits assumed): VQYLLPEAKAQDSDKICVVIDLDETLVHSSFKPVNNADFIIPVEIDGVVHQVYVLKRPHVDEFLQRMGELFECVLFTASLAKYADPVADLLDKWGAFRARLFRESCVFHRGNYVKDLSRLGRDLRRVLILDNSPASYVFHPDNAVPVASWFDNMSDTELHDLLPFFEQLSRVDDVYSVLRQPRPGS
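Material – SCP-1 phosphatase catalytic domain, residues 76-261 · Buffer or medium – Acidic Tris acetate buffer with magnesium and detergent · Also added – Phospho 17-mer peptide substrate · Compound – single 20 µM dose, 1% DMSO · Times – 45 min room-temperature reaction, 5 min colour, 30 min stabiliser · Technique – Phosphate-binding colour reagent, absorbance read at 630 nm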
DNMT1 block – DNMT1 (human) enzyme inhibition. DNMT1 molecular beacon, Hinp1I cleavage, fluorescence. inhibition (reported as % activation of signal), % at 10 µM. actives 0.83% (n = 360,000); in the data active = inhibition above about 50%
Scp1 confirm – Scp-1 (human) inhibition, single-dose confirmed; shares compounds with Scp1 inh; recombinant SCP-1 catalytic domain, phosphate release, malachite green absorbance; inhibition, % at 20 µM; actives 61% (n = 2,500); AID 540281;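 also: plate controls were DMSO with enzyme for no effect and buffer wells lacking enzyme for full effect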
MG interference – counter-screen for Scp-1 inhibitors: colorimetric interference; shares compounds with Scp1 inh; apparent inhibition (interference), % at 20 µM; Colorimetric interference counterscreen, malachite green absorbance 630 nm; 2,500 tested, under 10 active;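 also: compounds added after enzyme reaction finished so only phosphate colour detection is probed; plate controls were DMSO wells with completed Scp-1 reaction for no effect and substrate wells lacking enzyme for full effect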
Scp-1 Tm shift – Scp-1 (human) binding by thermal shift; shares compounds with Scp1 inh; Recombinant SCP1, Sypro Orange thermal shift Tm; thermal shift relative to vanadate control, % at 40 µM; actives 25% (n = 1,500);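 active = substances whose mean melting-temperature shift, as a percentage of the reference inhibitor's shift, reaches about 5.3%, limit read from the data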;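 also: 0% = Tm of DMSO wells and 100% = Tm with sodium orthovanadate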
The depositor's hits bear a star; . = no result given.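 The calls were made as follows, unless noted: active = inhibition of at least 30% at 20 µM; inactive = the rest.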

SMILES | STEP block | SUMO1 PPI mod | NadD inh | LMPTP inh | Scp1 inh | DNMT1 block | Scp1 confirm | MG interference | Scp-1 Tm shift
CCCSc1nnc(NC(=O)CSc2nc3[nH]c(=O)cc(O)c3s2)s1 | 3.7 | 15.0 | 5.2 | 2.4 | 17.4 | 6.8 | . | . | .
O=C(O)c1cc(N2C(=O)C=CC2=O)cc(N2C(=O)C=CC2=O)c1 | 26.6 | 49.6* | 5.6 | 2.7 | 81.8* | 82.3* | 49.7* | -7.1 | -4.1
C=CCn1c(SCC(=O)NCCOC)nc2scc(-c3ccco3)c2c1=O | 0.9 | 14.8 | 14.4 | 1.8 | 52.2* | 7.2 | 16.4 | -24.7 | .
COc1ccc(C(c2nnnn2Cc2ccccc2)N2CCN(C/C=C/c3ccccc3)CC2)cc1 (stereo not given) | 2.8 | 6.4 | -1.0 | 2.5 | . | -4.1 | . | . | .
Cc1[nH]c2ccccc2c1/C=N/NC(=O)CNC(=O)c1ccc2c(c1)OCCO2 | 0.0 | 4.0 | 0.4 | 0.6 | 66.1* | -3.0 | -3.8 | -3.0 | .
CCN(C(=O)COC(=O)/C=C/c1ccco1)c1c(N)n(Cc2ccccc2)c(=O)[nH]c1=O | 4.3 | -18.7 | 2.4 | 0.5 | 35.9 | 16.4 | . | . | .
COc1ccccc1C(=O)NNC1CC(=O)N(c2ccc3c(c2)OCCO3)C1=O (stereo not given) | -2.6 | -0.6 | -5.3 | -0.8 | -4.4 | 0.2 | -21.5 | -15.9 | .
COc1cc(/C=C2/C(=O)NN(c3cccc(C)c3)C2=O)ccc1OC(=O)c1ccco1 | 13.1 | 10.3 | 18.8 | 9.5 | 14.7 | 7.2 | . | . | .
Oc1c(Cl)cc(Cl)c2cccnc12 | 0.1 | 2.8 | 6.7 | 3.0 | -5.7 | -9.6 | . | . | .
C=CCOc1ccc(/C=C\c2nc(O)c([N+](=O)[O-])c(=O)[nH]2)cc1OCC | 6.3 | 7.1 | -3.8 | 1.0 | 98.7* | 18.7 | 44.9* | -14.0 | 4.1
CC(=O)c1ccc(NC(=O)CSc2ccsc2[N+](=O)[O-])cc1 | 2.3 | -1.0 | -0.9 | 12.3 | 72.3* | 27.0 | 63.5* | -12.8 | 7.1*
COc1ccc(/C=N/NC(=O)c2cccc(NC(=O)c3ccc(Cl)cc3)c2)c(OC)c1 | 3.9 | 14.2 | 13.2 | 2.0 | 83.5* | 14.8 | 66.0* | -15.1 | -14.6
C/C(=N\NC(=S)Nc1cccc(C)c1)c1cccc(N)c1 | -0.1 | 10.3 | 14.1 | -1.4 | 0.1 | -14.1 | . | . | .
CC(=O)Nc1ccc(S(=O)(=O)N/N=C/c2ccc(C)o2)cc1 | 32.8 | -1.1 | -3.5 | 13.6 | 67.3* | 28.4 | 20.5 | -9.5 | .
COCC1CCCCC1OS(N)(=O)=O (stereo not given) | -1.4 | 1.3 | -6.0 | -0.4 | -6.5 | 2.5 | . | . | .
CCc1ccc(OCC(=O)NNC(=O)c2ccc(NC(=O)C3CC3)cc2)cc1 | 39.0 | 18.7 | -1.2 | 37.1 | 51.7* | 16.1 | 78.2* | -10.7 | -24.8
O=[N+]([O-])c1cc2c(c3cccnc13)COCO2 | -0.1 | -21.0 | -4.5 | 12.9 | 61.6* | 22.7 | 52.2* | -10.4 | -2.1
COc1ccc(NC(=O)CSc2sc3c(O)cc(=O)[nH]c3c2C#N)c(OC)c1 | 21.0 | 18.4 | 7.4 | 55.6* | 64.4* | 24.4 | 67.8* | -9.0 | 7.8*
C[C@@H]1CN([C@H](C)CO)C(=O)c2cc(NS(=O)(=O)c3cn(C)cn3)ccc2O[C@H]1CN(C)C(=O)Nc1ccccc1 | 3.7 | 1.5 | 1.3 | -1.5 | 81.5* | 6.2 | 21.9 | -13.4 | .
O=C(Nc1ccc2c(c1)nc1n2CCN(C2CCCCC2)C1)c1ccco1 | -1.0 | -4.7 | 17.7 | 16.3 | -0.8 | -8.1 | . | . | .
CCSc1nnc(-c2ccccc2N=Cc2c(C)[nH]n(-c3ccccc3)c2=O)c(=O)[nH]1 | 2.2 | 12.3 | 5.4 | 0.2 | -11.7 | -4.1 | . | . | .
COc1ccc(NS(=O)(=O)c2cc(N=Nc3c(O)[nH]c(=O)[nH]c3=O)ccc2OC)cc1Br | 1.8 | -27.6 | 16.8 | 0.6 | . | -8.8 | . | . | .
O=C1NC2c3c(Cl)sc(Cl)c3C(=O)C2O1 (stereo not given) | 16.2 | 9.1 | 2.4 | 13.7 | 78.9* | 91.1* | 71.2* | -10.9 | 18.1*
N#CC1(NC(=O)COc2ccccc2[N+](=O)[O-])CCCCC1 | -1.7 | -3.9 | 13.9 | -2.0 | 52.1* | 2.8 | 73.0* | -21.9 | -7.0
CN1CCN(C(=O)c2ccc(-n3cccc3)cc2)CC1 | 1.0 | 2.3 | 3.0 | -1.7 | -4.7 | 1.2 | . | . | .
SMILES | STEP block | SUMO1 PPI mod | NadD inh | LMPTP inh | Scp1 inh | DNMT1 block | Scp1 confirm | MG interference | Scp-1 Tm shift
O=C(NC1CCCC1)C(c1ccncc1)N(C(=O)Cc1cccs1)c1ccc(F)cc1 (stereo not given) | -1.4 | 9.7 | -8.1 | 0.6 | -9.8 | 0.9 | . | . | .
O=C(NCc1ccco1)c1cc([N+](=O)[O-])ccc1N1CCOCC1 | -1.4 | -24.5 | -6.2 | -0.1 | -5.6 | 3.9 | . | . | .
COc1ccc(Br)cc1C(=O)Nc1cccc(-c2nnc(-c3ccco3)o2)c1 | 32.6 | 18.3 | -8.5 | 31.9 | 97.8* | 44.2 | 71.7* | -11.4 | 2.4
COC(=O)c1nnn(-c2nonc2N)c1CSc1nnc(N)s1 | 1.6 | -6.8 | -8.2 | -3.2 | -1.8 | -0.7 | . | . | .
O=C(Nc1cccc2ncccc12)c1ccccc1Cl | -3.2 | -4.2 | 8.9 | -1.2 | 98.2* | 1.2 | 4.2 | -2.1 | .
COc1ccccc1NC(=O)CSc1sc2c(O)cc(=O)[nH]c2c1C#N | 8.2 | 13.1 | 10.1 | 21.9 | 77.3* | 9.7 | 32.6* | -14.0 | 12.6*
N=C(N)c1ccc(Cl)cc1 | -1.8 | 1.6 | -5.3 | -1.2 | 0.6 | -0.5 | . | . | .
CCOC(=O)c1c(NC(=O)C2C3C=CC(C3)C2(C)C(=O)O)sc2c1CCCC2 (stereo not given) | 9.8 | 25.4 | 3.2 | 0.8 | 53.0* | 26.3 | 55.6* | -7.6 | -19.1
CN(Cc1cnc2nc(N)nc(N)c2n1)c1ccc(C(=O)NC(CCC(=O)O)C(=O)O)cc1 (stereo not given) | -0.5 | 3.9 | -0.2 | 6.1 | 61.6* | 0.3 | 70.0* | -6.5 | 3.6
CCOc1ccc(NC(=O)CCC(=O)NNC(=O)Nc2ccc(Cl)cc2)cc1 | 0.1 | -0.9 | 0.2 | 1.9 | 0.7 | 5.1 | . | . | .
O=[N+]([O-])c1ccc(Cl)c(-c2ccc(/C=N/n3cnnc3)o2)c1 | 9.9 | -19.4 | 0.9 | 3.6 | 62.2* | 7.4 | 52.2* | -13.4 | 2.4
